Active and inactive are the calls of the source. No cut-off for these calls is given here.
Tests used:
[1] = Antiproliferative activity against human TC71 cells assessed as reduction in cell viability after 72 hrs by CellTiter-Glo assay; type: functional, cell-based; conditions: TC-71, 72 h
Procedure, shortened: (§1)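 Cells seeded in 96-well plates, left overnight at 37°C, then exposed to a range of test concentrations for 72 h. Viability read by CellTiter-Glo luminescence; IC50 from four-parameter curve fit. Lines kept at 37°C, 5% CO2, in recommended growth medium.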

[2] = tested on: HT-29; assay: Antiproliferative activity against human HT-29 cells assessed as reduction in cell viability after 72 hrs by CellTiter-Glo assay; type: functional, cell-based; conditions: HT-29, 72 h; procedure, shortened: as §1
[3] = Antiproliferative activity against human L-82 cells assessed as reduction in cell viability after 72 hrs by CellTiter-Glo assay; type: functional, cell-based; conditions: L-82, 72 h; procedure, shortened: as §1
[4] = tested on: SU-DHL-1; assay: Antiproliferative activity against human SU-DHL-1 cells assessed as reduction in cell viability after 72 hrs by CellTiter-Glo assay; type: functional, cell-based; conditions: SU-DHL-1, 72 h; procedure, shortened: as §1
[5] = Cytotoxicity against human PREC cells assessed as growth inhibition after 72 hrs by CellTiter-Glo assay relative to control; type: toxicity, cell-based; conditions: read-out: GI
[6] = tested on: MCF7; assay: Induction of cell cycle arrest in human MCF7 cells assessed as decrease in cells accumulation at S phase at 0.03 to 10 uM incubated for 24 to 48 hrs by propidium iodide staining based flow cytometric analysis; type: functional; conditions: dose 0.03-10 µM, time lower 24.0 hrs, time upper […]
Procedure, shortened: (§2)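 COLO 205, MCF-7 or NCI-H929 cells seeded in 96-well plates overnight at 37°C, then exposed to DMSO or increasing compound concentrations for 24 or 48 h. Fixed and stained with propidium iodide (Vindelov method), then analysed by flow cytometry for sub-G1, G1, S and G2-M fractions. Experiment repeated twice.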

[7] = tested on: NCI-H929; assay: Induction of cell cycle arrest in human NCI-H929 cells assessed as increase in cells accumulation at G1 phase at 0.03 to 10 uM incubated for 24 to 48 hrs by propidium iodide staining based flow cytometric analysis; type: functional; conditions: dose 0.03-10 µM, time lower 24.0 hrs, time upper […]; procedure, shortened: as §2
[8] = tested on: NCI-H929; assay: Induction of cell cycle arrest in human NCI-H929 cells assessed as decrease in cells accumulation at G2/M phase at 0.03 to 10 uM incubated for 24 to 48 hrs by propidium iodide staining based flow cytometric analysis; type: functional; conditions: dose 0.03-10 µM, time lower 24.0 hrs, time upper […]; procedure, shortened: as §2
[9] = Toxicity in nu/nu CD-1 mouse implanted with mouse NIH-3T3/LISN cells assessed as reduction in body weight at 30 mg/kg, po administered twice daily for 5 to 21 days relative to control; type: organism-based; parameters: scale not given: the % may be the effect or the level left; conditions: in vivo, time 5-21 day
[10] = target: RAC-alpha serine/threonine-protein kinase (Homo sapiens, UniProt P31749); assay: Inhibition of AKT1 (unknown origin)
[11] = target: TGF-beta receptor type-1 (Homo sapiens, UniProt P36897); assay: Inhibition of ALK5 (unknown origin)
[12] = target: Receptor tyrosine-protein kinase erbB-2 (Homo sapiens, UniProt P04626); assay: Inhibition of ErbB2 (unknown origin)
[13] = target: Glycogen synthase kinase-3 beta (Homo sapiens, UniProt P49841); assay: Inhibition of GSK3beta (unknown origin)
[14] = target: Mitogen-activated protein kinase 9 (Homo sapiens, UniProt P45984); assay: Inhibition of JNK2 (unknown origin)
[15] = target: Tyrosine-protein kinase Lck (Homo sapiens, UniProt P06239); assay: Inhibition of LCK (unknown origin)
[16] = target: Phosphatidylinositol 4,5-bisphosphate 3-kinase catalytic subunit alpha isoform (Homo sapiens, UniProt P42336); assay: Inhibition of PI3Kalpha (unknown origin)
[17] = target: Serine/threonine-protein kinase SIK2 (Homo sapiens, UniProt Q9H0K1); assay: Inhibition of SIK2 (unknown origin)
[18] = target: Tyrosine-protein kinase SYK (Homo sapiens, UniProt P43405); assay: Inhibition of SYK (unknown origin)
[19] = target: Tyrosine-protein kinase Blk (Mus musculus) (UniProt P16277); assay: Inhibition of N-terminal His6-tagged recombinant full-length mouse Blk expressed in baculovirus infected Sf21 cells at 0.3 uM by filter binding assay relative to control
Procedure, shortened: (§3)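 Outsourced single-concentration screen in a commercial panel of 233 protein kinases, run as radiometric filter-binding activity assays. Test agent was tested at 0.3 or 3 µmol/L, as given in each line, from a 10 mmol/L DMSO stock. Activity is expressed as percent inhibition relative to control.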

[20] = target: Vascular endothelial growth factor receptor 1 (Homo sapiens) (UniProt P17948); assay: Inhibition of N-terminal GST-tagged recombinant human Flt1 (783 to end residues) expressed in baculovirus infected Sf21 cells at 0.3 uM by filter binding assay relative to control; procedure, shortened: as §3
[21] = target: Testis-specific serine/threonine-protein kinase 2 (Homo sapiens) (UniProt Q96PF2); assay: Inhibition of N-terminal His6-tagged recombinant full length human TSSK2 expressed in baculovirus infected Sf21 cells at 0.3 uM by filter binding assay relative to control; procedure, shortened: as §3
[22] = target: Death-associated protein kinase 2 (Homo sapiens) (UniProt Q9UIK4); assay: Inhibition of N-terminal GST-tagged recombinant human full length DAPK2 expressed in baculovirus infected Sf21 cells at 3 uM by filter binding assay relative to control; procedure, shortened: as §3
[23] = target: Serine/threonine-protein kinase 17A (Homo sapiens) (UniProt Q9UEE5); assay: Inhibition of N-terminal 6His-tagged recombinant full-length human DRAK1 expressed in baculovirus infected Sf21 cells at 3 uM by filter binding assay relative to control
Procedure, shortened: (§4)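 KinaseProfiler panel of 233 kinases: radiometric filter-binding activity assays with compound at 0.3 or 3 µmol/L. Read-out is percent inhibition.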

[24] = organism: Homo sapiens; assay: Inhibition of N-terminal GST-tagged recombinant human MAPK1 expressed in Escherichia coli at 3 uM by filter binding assay relative to control; procedure, shortened: as §3
[25] = target: cAMP-dependent protein kinase catalytic subunit PRKX (Homo sapiens) (UniProt P51817); assay: Inhibition of N-terminal 6His-tagged recombinant full-length human PrKX expressed in baculovirus infected Sf21 cells at 3 uM by filter binding assay relative to control; procedure, shortened: as §4
[26] = target: Serine/threonine-protein kinase tousled-like 2 (Homo sapiens) (UniProt Q86UE8); assay: Inhibition of N-terminal 6His-tagged recombinant human TLK2 (388 to end residues) expressed in baculovirus infected Sf21 cells at 3 uM by filter binding assay relative to control; procedure, shortened: as §3
[27] = target: Tyrosine-protein kinase BTK (Homo sapiens, UniProt Q06187); assay: Inhibition of N-terminal His6-tagged recombinant full-length human BTK expressed in baculovirus infected Sf21 cells by filter binding assay
[28] = target: Tyrosine-protein kinase HCK (Homo sapiens, UniProt P08631); assay: Inhibition of N-terminal 6His-tagged recombinant human Hck (230 to 497 residues) expressed in baculovirus infected Sf21 cells by filter binding assay
[29] = target: Insulin-like growth factor 1 receptor (Homo sapiens, UniProt P08069); assay: Inhibition of N-terminal 6His-tagged recombinant human IGF-1R (959 to end residues) expressed in baculovirus infected Sf21 cells by filter binding assay
[30] = target: Insulin receptor (Mus musculus) (UniProt P15208); conditions: CD-1, dose >= 30.0 mg/kg, route po, time 242.0 min

Insulin-like growth factor 1 receptor, sequence (P08069 31-736 limits assumed): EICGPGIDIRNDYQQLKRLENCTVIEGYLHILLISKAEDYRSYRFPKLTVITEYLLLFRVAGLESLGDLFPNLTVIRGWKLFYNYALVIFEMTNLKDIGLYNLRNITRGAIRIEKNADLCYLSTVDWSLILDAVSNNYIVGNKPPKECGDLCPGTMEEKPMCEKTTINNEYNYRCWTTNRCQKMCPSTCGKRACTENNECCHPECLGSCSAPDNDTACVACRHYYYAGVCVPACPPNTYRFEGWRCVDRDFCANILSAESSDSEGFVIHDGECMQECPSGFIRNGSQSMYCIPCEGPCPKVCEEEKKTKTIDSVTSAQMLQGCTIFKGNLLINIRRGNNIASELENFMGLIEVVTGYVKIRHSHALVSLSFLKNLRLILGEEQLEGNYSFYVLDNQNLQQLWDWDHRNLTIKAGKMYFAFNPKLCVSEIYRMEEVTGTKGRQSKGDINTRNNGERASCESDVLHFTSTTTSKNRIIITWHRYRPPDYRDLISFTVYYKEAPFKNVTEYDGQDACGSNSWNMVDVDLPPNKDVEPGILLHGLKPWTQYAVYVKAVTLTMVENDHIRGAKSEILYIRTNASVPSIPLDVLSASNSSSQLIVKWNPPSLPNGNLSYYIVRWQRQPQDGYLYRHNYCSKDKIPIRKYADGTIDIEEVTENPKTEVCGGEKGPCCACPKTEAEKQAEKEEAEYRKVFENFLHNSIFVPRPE
Insulin-like growth factor 1 receptor, sequence (P08069 741-1367 limits assumed): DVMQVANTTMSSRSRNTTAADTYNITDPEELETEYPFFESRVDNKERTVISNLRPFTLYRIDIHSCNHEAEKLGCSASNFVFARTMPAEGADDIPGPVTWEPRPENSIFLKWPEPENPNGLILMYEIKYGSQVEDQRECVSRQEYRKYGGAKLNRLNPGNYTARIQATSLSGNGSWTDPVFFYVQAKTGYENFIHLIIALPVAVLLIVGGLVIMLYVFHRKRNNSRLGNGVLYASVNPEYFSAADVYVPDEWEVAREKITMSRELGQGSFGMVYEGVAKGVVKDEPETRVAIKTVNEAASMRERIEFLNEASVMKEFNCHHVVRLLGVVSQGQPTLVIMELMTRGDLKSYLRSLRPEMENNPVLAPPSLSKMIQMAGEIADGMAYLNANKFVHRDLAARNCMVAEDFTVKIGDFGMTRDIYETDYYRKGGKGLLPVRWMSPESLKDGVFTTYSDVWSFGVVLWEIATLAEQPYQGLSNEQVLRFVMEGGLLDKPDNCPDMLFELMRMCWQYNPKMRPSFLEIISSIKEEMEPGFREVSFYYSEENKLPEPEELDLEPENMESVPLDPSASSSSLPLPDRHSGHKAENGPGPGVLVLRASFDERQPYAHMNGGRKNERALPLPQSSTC
Glycogen synthase kinase-3 beta, sequence (P49841 whole entry): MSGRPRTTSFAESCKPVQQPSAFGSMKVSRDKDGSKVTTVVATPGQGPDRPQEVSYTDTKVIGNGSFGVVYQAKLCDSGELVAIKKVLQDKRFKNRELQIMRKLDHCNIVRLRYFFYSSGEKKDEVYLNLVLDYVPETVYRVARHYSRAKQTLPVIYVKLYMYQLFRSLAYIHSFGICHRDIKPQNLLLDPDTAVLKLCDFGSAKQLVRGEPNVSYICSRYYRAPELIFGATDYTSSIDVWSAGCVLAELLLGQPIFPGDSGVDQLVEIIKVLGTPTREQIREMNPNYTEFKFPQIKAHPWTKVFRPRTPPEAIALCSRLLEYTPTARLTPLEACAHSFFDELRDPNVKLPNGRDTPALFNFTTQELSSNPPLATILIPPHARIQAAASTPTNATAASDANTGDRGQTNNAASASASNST
Receptor tyrosine-protein kinase erbB-2, sequence (P04626 whole entry): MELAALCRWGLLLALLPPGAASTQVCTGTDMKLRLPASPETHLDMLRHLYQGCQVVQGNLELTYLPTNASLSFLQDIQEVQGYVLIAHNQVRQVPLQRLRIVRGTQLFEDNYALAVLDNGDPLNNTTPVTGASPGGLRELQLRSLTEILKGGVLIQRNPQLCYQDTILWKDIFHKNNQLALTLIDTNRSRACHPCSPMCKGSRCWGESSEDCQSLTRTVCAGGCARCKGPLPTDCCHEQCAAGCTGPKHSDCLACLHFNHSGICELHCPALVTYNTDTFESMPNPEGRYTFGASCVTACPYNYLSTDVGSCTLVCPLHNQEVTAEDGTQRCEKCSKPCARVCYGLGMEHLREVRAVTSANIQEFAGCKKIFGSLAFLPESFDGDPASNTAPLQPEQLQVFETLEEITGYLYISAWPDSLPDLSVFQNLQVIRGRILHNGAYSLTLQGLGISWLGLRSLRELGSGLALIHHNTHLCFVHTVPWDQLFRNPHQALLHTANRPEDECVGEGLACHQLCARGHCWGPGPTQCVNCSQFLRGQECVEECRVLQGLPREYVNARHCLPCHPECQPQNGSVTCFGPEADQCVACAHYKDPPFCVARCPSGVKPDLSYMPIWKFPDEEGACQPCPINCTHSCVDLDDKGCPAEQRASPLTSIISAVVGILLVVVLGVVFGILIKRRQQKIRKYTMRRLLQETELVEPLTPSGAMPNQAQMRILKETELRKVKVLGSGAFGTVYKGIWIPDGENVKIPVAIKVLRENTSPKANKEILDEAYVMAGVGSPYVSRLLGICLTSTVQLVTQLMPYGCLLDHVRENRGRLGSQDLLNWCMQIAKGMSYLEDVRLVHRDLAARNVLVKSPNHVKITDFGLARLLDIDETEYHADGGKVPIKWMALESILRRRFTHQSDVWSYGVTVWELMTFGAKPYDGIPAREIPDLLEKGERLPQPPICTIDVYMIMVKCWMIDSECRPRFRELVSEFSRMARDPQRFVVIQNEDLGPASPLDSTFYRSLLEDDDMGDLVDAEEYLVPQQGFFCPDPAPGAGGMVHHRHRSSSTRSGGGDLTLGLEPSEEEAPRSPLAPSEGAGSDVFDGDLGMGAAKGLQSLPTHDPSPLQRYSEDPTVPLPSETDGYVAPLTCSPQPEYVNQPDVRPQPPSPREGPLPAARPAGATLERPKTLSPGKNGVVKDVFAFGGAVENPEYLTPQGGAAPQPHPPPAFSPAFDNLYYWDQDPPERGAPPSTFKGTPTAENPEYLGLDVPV
Testis-specific serine/threonine-protein kinase 2 (Homo sapiens), sequence (Q96PF2 whole entry): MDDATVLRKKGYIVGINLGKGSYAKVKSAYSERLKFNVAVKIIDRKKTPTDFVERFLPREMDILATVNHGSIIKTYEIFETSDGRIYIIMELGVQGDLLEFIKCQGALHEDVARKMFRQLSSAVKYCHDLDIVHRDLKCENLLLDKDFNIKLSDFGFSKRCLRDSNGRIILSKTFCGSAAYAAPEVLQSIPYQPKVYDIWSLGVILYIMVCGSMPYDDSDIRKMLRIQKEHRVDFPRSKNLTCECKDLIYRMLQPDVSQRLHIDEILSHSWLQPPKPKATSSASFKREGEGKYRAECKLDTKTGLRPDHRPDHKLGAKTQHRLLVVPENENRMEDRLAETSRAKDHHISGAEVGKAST
Death-associated protein kinase 2 (Homo sapiens), sequence (Q9UIK4 whole entry, looked up): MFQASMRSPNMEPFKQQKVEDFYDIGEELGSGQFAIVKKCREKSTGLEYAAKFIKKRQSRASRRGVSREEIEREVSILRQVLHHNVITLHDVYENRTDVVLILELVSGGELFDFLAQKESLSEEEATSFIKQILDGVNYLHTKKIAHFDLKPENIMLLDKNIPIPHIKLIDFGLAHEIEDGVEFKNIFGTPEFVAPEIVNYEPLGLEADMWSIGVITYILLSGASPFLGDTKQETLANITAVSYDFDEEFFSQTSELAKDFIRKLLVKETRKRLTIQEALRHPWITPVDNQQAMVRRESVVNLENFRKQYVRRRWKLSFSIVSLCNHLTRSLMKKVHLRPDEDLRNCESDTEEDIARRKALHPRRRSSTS
RAC-alpha serine/threonine-protein kinase, sequence (P31749 whole entry): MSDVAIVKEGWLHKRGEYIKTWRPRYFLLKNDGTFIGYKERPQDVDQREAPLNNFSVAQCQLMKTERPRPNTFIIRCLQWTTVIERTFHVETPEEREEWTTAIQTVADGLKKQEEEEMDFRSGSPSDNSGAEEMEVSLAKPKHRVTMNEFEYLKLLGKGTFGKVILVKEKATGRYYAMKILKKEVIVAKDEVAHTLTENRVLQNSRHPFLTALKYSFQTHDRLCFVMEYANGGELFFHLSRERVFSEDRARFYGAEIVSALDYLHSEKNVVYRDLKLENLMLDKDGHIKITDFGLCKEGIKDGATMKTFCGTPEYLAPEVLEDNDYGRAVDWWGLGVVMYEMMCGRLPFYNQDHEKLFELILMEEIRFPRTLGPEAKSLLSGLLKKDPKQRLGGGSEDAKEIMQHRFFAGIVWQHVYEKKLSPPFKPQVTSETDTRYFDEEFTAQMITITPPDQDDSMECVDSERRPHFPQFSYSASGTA
Serine/threonine-protein kinase tousled-like 2 (Homo sapiens), sequence (Q86UE8 whole entry, looked up): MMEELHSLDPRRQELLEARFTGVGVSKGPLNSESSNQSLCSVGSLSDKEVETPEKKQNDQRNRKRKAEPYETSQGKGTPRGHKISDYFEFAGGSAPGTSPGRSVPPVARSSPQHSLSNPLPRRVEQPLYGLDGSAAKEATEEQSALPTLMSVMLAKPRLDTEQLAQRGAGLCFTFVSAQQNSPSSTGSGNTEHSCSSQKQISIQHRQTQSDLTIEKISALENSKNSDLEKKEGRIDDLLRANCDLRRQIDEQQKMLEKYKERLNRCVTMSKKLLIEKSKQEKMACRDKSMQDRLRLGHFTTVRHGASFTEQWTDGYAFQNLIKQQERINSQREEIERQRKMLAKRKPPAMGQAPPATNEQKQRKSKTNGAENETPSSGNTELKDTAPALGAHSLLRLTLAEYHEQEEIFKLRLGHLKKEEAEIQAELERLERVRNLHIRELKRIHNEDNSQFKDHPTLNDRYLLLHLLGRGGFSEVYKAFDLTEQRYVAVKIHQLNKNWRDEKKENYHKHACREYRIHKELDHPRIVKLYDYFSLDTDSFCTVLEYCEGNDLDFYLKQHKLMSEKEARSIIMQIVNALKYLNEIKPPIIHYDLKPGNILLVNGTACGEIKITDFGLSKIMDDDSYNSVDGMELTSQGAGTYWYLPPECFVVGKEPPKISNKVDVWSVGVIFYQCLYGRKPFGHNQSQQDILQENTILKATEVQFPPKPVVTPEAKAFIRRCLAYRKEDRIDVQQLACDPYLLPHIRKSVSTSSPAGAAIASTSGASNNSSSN

## CCc1cc(Nc2nccc(-c3c(-c4ccc(OC)c(C(=O)Nc5c(F)cccc5F)c4)nc4ccccn34)n2)c(OC)cc1N1CCC(N2CCN(S(C)(=O)=O)CC2)CC1
[1]
  IC50: 0.035 µM
[2]
  IC50: 0.104 µM
[3]
  IC50: > 30 µM
[4]
  IC50: > 30 µM
[5]
  inhibition at 72 h: 45%
[6]
  Activity: Active
[7]
  Activity: Active
[8]
  Activity: Active
[9]
  Activity: 11%
[10]
  IC50: > 10 µM
[11]
  IC50: > 10 µM
[12]
  IC50: > 10 µM
[13]
  IC50: > 25 µM
[14]
  IC50: > 10 µM
[15]
  IC50: 8 µM
[16]
  IC50: > 10 µM
[17]
  IC50: > 10 µM
[18]
  IC50: 3.2 µM
[19]
  inhibition: 25%
[20]
  inhibition: 10%
[21]
  inhibition: 4%
[22]
  inhibition: 4%
[23]
  inhibition: 10%
[24]
  inhibition: -10%
[25]
  inhibition: 1%
[26]
  inhibition: 0%
[27]
  IC50: 0.357 µM
[28]
  IC50: 0.275 µM
[29]
  IC50: 0.058 µM
[30]
  inhibition: Active
